Published values gathered from unrelated publications.
Target: AP2-associated protein kinase 1 (AAK1, Homo sapiens, UniProt Q2M2I8)

`Cc1nccc(COC(=O)N2C[C@@H]3[C@@H](CNC(=O)c4ccc5[nH]nnc5c4)[C@@H]3C2)n1` gave a remaining binding of 100% (binding; 1 µM).
`O=C(NCCCN1CCOCC1)c1ccc(Nc2ncc(Cl)c(-c3ccc(Cl)s3)n2)cc1` has a remaining binding of 35% (binding; competition with immobilised ligand; 1 µM).
The remaining binding of `CN(c1nccc(-c2cnn3ncccc23)n1)C1CC1` is reported as 100% (binding; 1 µM).
With `C=CC(=O)N1CCC(C(=O)NCC(=O)N2CCN(c3nc(-c4cnc(N)nc4C(F)F)nc(N4CCOCC4)n3)CC2)CC1` the remaining binding was 100% (binding; competition with immobilised ligand; 1 µM).
With `FC(F)(F)Oc1cccc(-c2cnc3ccc(-c4ccncc4)nn23)c1` the remaining binding was 14% (cell-free assay; competition with immobilised ligand; 5 µM).
`CN(C(=O)c1ccccc1)c1cc(N(C)c2ccc3c(c2)CCc2ccc(C(=O)NCCN4CCOCC4)cc2C3=O)ccc1F` has a remaining binding of 100% (binding; 1 µM).
`O=C(c1ccc(Nc2nccc(-c3cc4ccccc4s3)n2)cc1)N1CCC(N2CCCC2)CC1` gave a remaining binding of 21% (binding; competition with immobilised ligand; 1 µM).
`CN(C)c1ncc(F)c(-c2cnn3ncccc23)n1` gave a remaining binding of 89% (binding; 1 µM).
The remaining binding of `CCc1ccccc1C(=O)Nc1n[nH]c2c(C)c(F)c(C3C(C#N)=C(C)N(C)C(C)=C3C#N)cc12` is reported as 81% (binding; 1 µM).
The remaining binding of `Cc1cnn2ncc(-c3ccnc(N(C)C)n3)c2c1` is reported as 91% (binding; 1 µM).
With `CC(=O)N1CCC(c2ccc(C(=O)NC(=N)N)cc2C(F)(F)F)CC1` the remaining binding was 100% (binding; 1 µM).
The remaining binding of `CC1CCCN1c1nccc(-c2cnn3ncccc23)n1` (stereo not shown) is reported as 100% (binding; 1 µM).
For `C[C@@H](c1ccc(-n2cnc3c(N)ncnc32)cc1)N1CCc2nn(C)c(Cc3ccccc3)c2C1=O`, the remaining binding was 98% (binding; competition with immobilised ligand; 0.1 µM).
`COc1cnc(Nc2cccc(S(N)(=O)=O)c2)nc1N1CCN(c2ccccc2)C(=O)C1` has a remaining binding of 84% (binding; competition with immobilised ligand; 1 µM).
`C[C@H]1CCN(c2nccc(-c3cnn4ncccc34)n2)C1` has a remaining binding of 64% (binding; 1 µM).
For `CCN1CCN(Cc2ccc(C(=O)Nc3ccc(C)c(Oc4ccc5c(c4)CC(=O)N5)c3)cc2C(F)(F)F)CC1`, the remaining binding was 100% (binding; competition with immobilised ligand; 1 µM).
`O=C(NCc1ncc(C(F)(F)F)cc1Cl)c1ccc2c(c1)C1(CCS(=O)(=O)CC1)[C@@H](C1CC1)N2S(=O)(=O)c1ccc(F)cc1` gave a remaining binding of 100% (binding; 1 µM).
`O=C(NCCCN1CCOCC1)c1ccc(Nc2nccc(-c3cc4ccccc4s3)n2)cc1` has a remaining binding of 27% (binding; competition with immobilised ligand; 1 µM).
For `c1cnn2ncc(-c3ccnc(N4CCC45COC5)n3)c2c1`, the remaining binding was 76% (binding; 1 µM).
For `O=C(Nc1cccnn1)N1CC(C/C=C/c2cncc(Oc3ccc(C(F)(F)F)cn3)n2)C1`, the remaining binding was 100% (cell-free assay; competition with immobilised ligand; 1 µM).
For `N[C@H]1CCN(c2nccc(-c3cnn4ncccc34)n2)C1`, the remaining binding was 91% (binding; 1 µM).
For `O=C(NCC1CCOCC1)c1n[nH]cc1NC(=O)c1c(F)cccc1F`, the remaining binding was 86% (binding; competition with immobilised ligand; 1 µM).
